# The list is not random: actives were taken first. Their share in the collection is about 2.9%.
# HSP90 refold inh – inhibitors of HSP90 luciferase refolding in rabbit reticulocyte lysate | inhibition, % at 5.6 µM | luciferase refolding luminescence, 3 h | actives 0.91% (n = 290,000);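 active = inhibition above the screen-wide mean plus 3 SD, computed separately per campaign, cut at about 16% in these data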;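 note: 0% = DMSO wells and 100% = 60 µM geldanamycin wells; inhibitors lower the luminescence because luciferase stays unfolded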
# SENP7 inh – SENP7 protease inhibition. Q9BQF6. recombinant SENP7, Z-RLRGG-aminoluciferin luminescence, 40 min. inhibition, % at 5 µM. actives 1.5% (n = 330,000). AID 434973;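 active = inhibition above about 50% at the single test dose, limit read from the data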;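 note: plate controls were DMSO with enzyme for no effect and no enzyme buffer wells for full effect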
# SENP8 block-1 – blocks the human protease SENP8; purified SENP8, Z-RLRGG-aminoluciferin cleavage, luminescence; inhibition, % at 10 µM; actives 1.2% (n = 330,000); in the data active = inhibition above about 50%
# SENP6 block – inhibitors of human SENP6 protease | inhibition, % at 10 µM | actives 1.8% (n = 330,000) | Recombinant SENP6 catalytic domain, aminoluciferin luminescence | AID 2599 | Q9GZR1;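 active = inhibition above about 50% at the single tested dose, limit read from the data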;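 note: plate controls were DMSO wells with enzyme for no effect and DMSO wells lacking enzyme for full effect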
# SENP1 inh – blocks the human SENP1 SUMO protease catalytic domain | recombinant SENP1 catalytic domain, CyPet-SUMO1-YPet FRET cleavage | Q9P0U3 | actives 0.21% (n = 360,000) | inhibition, % at 10 µM;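 active = inhibition at least 30% at 10 µM, raw YFP signal under a set limit, fluorescence ratio 0.5 to 1.5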;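 note: 0% = enzyme with DMSO and 100% = no enzyme wells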
#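 Compound: 10 µM single point, 0.5% DMSO; Test system: hSENP1 catalytic domain, recombinant; Timing: 50 min reaction at room temperature; Technique: FRET, CFP and YFP emission; Control set: no-enzyme wells low, DMSO-plus-enzyme wells high control.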
# SENP8 block-2 – blocks human SENP8 cleavage of Nedd8 substrate. recombinant SENP8, Nedd8 substrate fluorescence. inhibition, % at 20 µM. actives 0.64% (n = 360,000); in the data active = inhibition mostly above about 40%, no sharp cut-off; inactive = mostly below about 27%
# HSP90 confirm – HSP90 inhibition, confirmation assay; shares compounds with HSP90 refold inh; rabbit reticulocyte lysate, luciferase refolding luminescence, 3 h; inhibition, % at 5.9 µM; actives 64% (n = 2,300); AID 1846; in the data active = inhibition above about 18%;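 note: 0% = vehicle wells and 100% = reference inhibitor wells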
# luciferase ctr – counter-screen for HSP90 inhibitors: inhibitors of firefly luciferase. shares compounds with HSP90 refold inh. purified native firefly luciferase, luminescence. inhibition, % at 5.9 µM. actives 48% (n = 2,300). AID 1847;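 active = inhibition above the mean inhibition of all tested sample wells plus 3 SD, cut at about 10% in these data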;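 note: 0% = DMSO with luciferase and 100% = wells lacking luciferase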
# Target sequence (P08659 whole entry, looked up): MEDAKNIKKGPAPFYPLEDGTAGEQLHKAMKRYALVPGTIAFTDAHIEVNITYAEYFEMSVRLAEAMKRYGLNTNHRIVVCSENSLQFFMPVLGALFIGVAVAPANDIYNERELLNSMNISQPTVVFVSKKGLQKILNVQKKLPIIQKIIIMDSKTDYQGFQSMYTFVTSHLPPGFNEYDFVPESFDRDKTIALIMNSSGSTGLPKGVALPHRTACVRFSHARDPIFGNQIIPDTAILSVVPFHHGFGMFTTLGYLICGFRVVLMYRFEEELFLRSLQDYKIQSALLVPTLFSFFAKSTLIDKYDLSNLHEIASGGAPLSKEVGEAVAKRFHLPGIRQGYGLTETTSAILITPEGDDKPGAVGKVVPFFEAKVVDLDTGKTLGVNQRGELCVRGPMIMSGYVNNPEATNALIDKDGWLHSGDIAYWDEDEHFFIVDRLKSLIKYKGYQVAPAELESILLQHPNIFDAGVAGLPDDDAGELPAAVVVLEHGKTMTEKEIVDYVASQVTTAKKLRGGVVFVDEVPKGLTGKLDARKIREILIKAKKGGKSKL
# SENP8 confirm – confirmation of human SENP8 protease inhibitors; shares compounds with SENP7 inh; Recombinant SENP8, Z-RLRGG-aminoluciferin luminescence, 60 min; inhibition, % at 12.5 µM; actives 40% (n = 6,200);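 active = mean inhibition across replicates above about 50%, limit read from the data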
# SENP6 conf – confirmation of human SENP6 protease inhibitors; shares compounds with SENP7 inh; recombinant SENP6, Z-RLRGG-aminoluciferin luminescence; inhibition, % at 12.5 µM; actives 58% (n = 6,200); AID 488915
# SENP7 conf – human SENP7 inhibition, confirmed; recombinant SENP7, Z-RLRGG-aminoluciferin luminescence, 40 min; actives 69% (n = 6,200); shares compounds with SENP7 inh; inhibition, % at 12.5 µM
# Casp3 SENP sel – caspase-3 inhibition (SENP selectivity assay). shares compounds with SENP7 inh. purified caspase-3, Z-DEVD-aminoluciferin luminescence, 60 min. inhibition, % at 12.5 µM. actives 60% (n = 6,200). AID 488918;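 active = mean inhibition above about 50%, limit read from the data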;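 note: plate controls were enzyme with DMSO for no effect and wells without caspase-3 for full effect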
# SENP luc ctr – interferes with luciferase luminescence in SENP counter-screen; actives 39% (n = 6,200); Pre-incubated SENP8/Z-RLRGG-aminoluciferin, luciferase luminescence interference; inhibition, % at 12.5 µM; AID 488919; shares compounds with SENP7 inh;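 active = mean inhibition above about 50% when retested at one dose, limit read from the data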;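 note: plate controls were DMSO wells with completed reaction for no effect and substrate without enzyme for full effect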
# * marks the source's active call; other numbers are inactive results; / = no result given.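 Rule for the calls, unless noted: active = mean inhibition above about 50% in the one-dose retest (limit read from the data); inactive = the rest.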
SMILES,HSP90 refold inh,SENP7 inh,SENP8 block-1,SENP6 block,SENP1 inh,SENP8 block-2,HSP90 confirm,luciferase ctr,SENP8 confirm,SENP6 conf,SENP7 conf,Casp3 SENP sel,SENP luc ctr
CCC(=O)Nc1c(C#N)c2nc3ccccc3nc2n1-c1ccc(C)cc1,/,/,/,/,-34,-438,/,/,/,/,/,/,/
CCn1ccc(C(=O)Nc2ccc3c(c2)CCC3)n1,19*,59*,25,43,-1,10,30*,15*,44,45,81*,65*,57*
O=C(NCO)c1cccnc1,/,/,/,/,3,6,/,/,/,/,/,/,/
COc1cccc(N=Nc2ccc3ccccc3c2O)c1,28*,100*,96*,89*,8,12,58*,58*,8,31,20,92*,0
Cc1cc(C(=O)Nc2cccc(C(=O)O)c2)oc1C,86*,98*,92*,92*,1,19,92*,79*,95*,95*,100*,86*,94*
CCN(CC)CCCNc1oc(-c2ccccc2[N+](=O)[O-])nc1C#N,3,9,-2,2,-8,-32,/,/,/,/,/,/,/
CCC(C)NC(=O)c1cc2c(=O)n3ccccc3nc2s1 (centres undefined),-4,8,4,-8,-65,-281,/,/,/,/,/,/,/
N#Cc1c(N(CCO)CCO)nc(N)c2c(N)nc3c(c12)CC(=O)N3Cc1cccs1,0,32,11,30,-38,-284,/,/,/,/,/,/,/
O=C1C(Cl)=C(NCc2cccnc2)C(=O)c2ccccc21,18*,30,30,60*,7,86*,5,-3,47,72*,27,66*,3
O=C1C(=Cc2ccccn2)CCc2ccccc21,/,/,/,/,1,4,/,/,/,/,/,/,/
Cc1nnc(Sc2cc(NCCO)c([N+](=O)[O-])c3nonc23)s1,4,/,/,/,-16,33,/,/,/,/,/,/,/
N/C(=N\OC(=O)c1ccccc1)c1ccccn1,58*,98*,92*,96*,2,4,38*,87*,97*,98*,102*,98*,95*
O=C1c2ccccc2CCCC12N=NCC2c1cccc2ccccc12 (centres undefined),0,-4,-12,-7,-1,14,/,/,/,/,/,/,/
C[C@@H]1CN([C@H](C)CO)C(=O)CCCn2cc(nn2)CO[C@H]1CN(C)C(=O)Nc1ccc(F)cc1,/,/,/,/,2,2,/,/,/,/,/,/,/
N/C(=N\OC(=O)c1cccc(F)c1)c1ccccn1,31*,91*,81*,90*,6,8,16*,68*,91*,93*,101*,97*,90*
CSc1nc2ccc(NC(=O)c3ccccn3)cc2s1,41*,93*,90*,78*,0,-44,62*,57*,52*,86*,98*,93*,17
COC(=O)N(C)C[C@@H]1OCc2cn(nn2)CCCC(=O)N([C@@H](C)CO)C[C@H]1C,/,/,/,/,2,12,/,/,/,/,/,/,/
CNS(=O)(=O)c1cccc(C(=O)NCC(c2cccs2)N2CCOCC2)c1 (centres undefined),/,-7,-10,-22,-3,12,/,/,/,/,/,/,/
Cc1cnc(NC(=O)COc2ccc3c(c2)CCC3)s1,18*,45,13,52*,-1,4,32*,23*,-15,4,22,13,2
COc1cc([N+](=O)[O-])cc(/C=N/NC(=O)C(C)Nc2cccc(C)c2)c1O (centres undefined),0,8,2,13,-1,22,/,/,/,/,/,/,/
CCCn1c(NC(=O)CN2C(=O)NC3(CCCCC3)C2=O)nc2ccccc21,/,5,6,-4,-28,-63,/,/,/,/,/,/,/
COc1ccc(CNC(=O)c2sc(=O)n(Cc3ccccc3OC)c2C)cc1,/,/,/,/,1,0,/,/,/,/,/,/,/
CC(C)(C)c1ccc(C(=O)NCCOc2ccccc2)cc1,49*,54*,38,57*,0,5,70*,65*,-5,36,80*,/,-1
COc1cc(/C=N/Nc2nc3ccccc3s2)cc([N+](=O)[O-])c1O,29*,32,58*,11,1,42*,-11,-30,5,15,4,14,1
CN(C)c1ccc(/C=C/c2nc3ccccc3c(=O)[nH]2)cc1,59*,95*,93*,-12,-21,-234,76*,73*,47,90*,103*,96*,38
COc1cccc(C(=O)Nc2nnc(SCC(=O)NC3CC3)s2)c1,6,-2,0,-8,2,-2,/,/,/,/,/,/,/
COc1ccc(CCC(=O)Nc2nnc(C(F)(F)F)s2)cc1,-1,0,8,-5,1,4,/,/,/,/,/,/,/
COc1ccc(N=Nc2ccc3ccccc3c2)c(O)c1,30*,98*,19,98*,6,27,53*,55*,43,40,26,41,-1
Cc1nc(-c2ccc([N+](=O)[O-])cc2)sc1C(=O)O,18*,97*,92*,91*,3,-7,18*,-18,11,7,101*,97*,93*
Cn1cccc1C(=O)NC(=O)COC(=O)C12CC3CC(CC(O)(C3)C1)C2,43*,62*,42,54*,-4,-7,54*,44*,62*,58*,82*,84*,2

# Compound activity (PubChem)
